From ChEMBL document CHEMBL5032510, “Identification of Novel Fused Heteroaromatics-Based MALT1 Inhibitors by High-Throughput Screening to Treat B Cell Lymphoma” (J Med Chem, 2021)
The source made the active and inactive calls. The rule behind the calls is not given here.

Assays:
[1] = Induction of apoptosis in human HBL1 cells assessed as viable cells at 5 uM measured after 24 hrs by Annexin V-FITC/ Propidium iodide staining based flow cytometry (reference value: 88.1%); type: functional; details: read-out: Activity
[2] = Induction of apoptosis in human HBL1 cells assessed as viable cells at 10 uM measured after 24 hrs by Annexin V-FITC/ Propidium iodide staining based flow cytometry (reference value: 88.1%); type: functional; details: read-out: Activity
[3] = Induction of apoptosis in human HBL1 cells assessed as early apoptotic cells at 2 uM measured after 24 hrs by Annexin V-FITC/ Propidium iodide staining based flow cytometry (reference value: 4.85%); type: functional
TMD8 [4] = test: Induction of apoptosis in human TMD8 cells assessed as early apoptotic cells at 2 uM measured after 24 hrs by Annexin V-FITC/ Propidium iodide staining based flow cytometry (reference value: 6.97%); type: functional
OCI-Ly1 [5] = test: Induction of apoptosis in human OCI-Ly1 cells assessed as viable cells at 2 uM measured after 24 hrs by Annexin V-FITC/ Propidium iodide staining based flow cytometry (reference value: 97.8%); type: functional; details: read-out: Activity
OCI-Ly1 [6] = test: Induction of apoptosis in human OCI-Ly1 cells assessed as viable cells at 10 uM measured after 24 hrs by Annexin V-FITC/ Propidium iodide staining based flow cytometry (reference value: 97.8%); type: functional; details: read-out: Activity
OCI-Ly1 [7] = test: Induction of apoptosis in human OCI-Ly1 cells assessed as late apoptotic cells at 10 uM measured after 24 hrs by Annexin V-FITC/ Propidium iodide staining based flow cytometry (reference value: 0.548%); type: functional
TMD8 [8] = test: Induction of apoptosis in human TMD8 cells assessed as increase in cleaved caspase 3 level measured after 12 hrs by Western blot analysis; type: functional, cell-based
How it was run: (§1)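 HBL1, TMD8 or OCI-LY1 cells were exposed to DMSO or compound for 12 h. Cleaved PARP and caspase-3 were probed by western blot with HRP-conjugated secondary antibodies and chemiluminescent detection. Each lane held 20−75 μg total protein.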

OCI-Ly1 [9] = test: Induction of apoptosis in human OCI-Ly1 cells assessed as increase in cleaved caspase 3 level at 2 to 5 uM measured after 12 hrs by Western blot analysis; type: functional, cell-based; details: dose 2-5 µM; how it was run: as §1
[10] = biological target: T1, Mucosa-associated lymphoid tissue lymphoma translocation protein 1 (Homo sapiens) (UniProt Q9UDY8); test: Inhibition of MALT1 in human HBL1 cells assessed as decrease in RelB substrate cleavage at 8 uM preincubated for 30 mins followed by proteosome inhibitor MG-132 addition and measured after 2 hrs by Western blot analysis; type: cell-based; details: time 2.5 hrs
T1 sequence (whole entry): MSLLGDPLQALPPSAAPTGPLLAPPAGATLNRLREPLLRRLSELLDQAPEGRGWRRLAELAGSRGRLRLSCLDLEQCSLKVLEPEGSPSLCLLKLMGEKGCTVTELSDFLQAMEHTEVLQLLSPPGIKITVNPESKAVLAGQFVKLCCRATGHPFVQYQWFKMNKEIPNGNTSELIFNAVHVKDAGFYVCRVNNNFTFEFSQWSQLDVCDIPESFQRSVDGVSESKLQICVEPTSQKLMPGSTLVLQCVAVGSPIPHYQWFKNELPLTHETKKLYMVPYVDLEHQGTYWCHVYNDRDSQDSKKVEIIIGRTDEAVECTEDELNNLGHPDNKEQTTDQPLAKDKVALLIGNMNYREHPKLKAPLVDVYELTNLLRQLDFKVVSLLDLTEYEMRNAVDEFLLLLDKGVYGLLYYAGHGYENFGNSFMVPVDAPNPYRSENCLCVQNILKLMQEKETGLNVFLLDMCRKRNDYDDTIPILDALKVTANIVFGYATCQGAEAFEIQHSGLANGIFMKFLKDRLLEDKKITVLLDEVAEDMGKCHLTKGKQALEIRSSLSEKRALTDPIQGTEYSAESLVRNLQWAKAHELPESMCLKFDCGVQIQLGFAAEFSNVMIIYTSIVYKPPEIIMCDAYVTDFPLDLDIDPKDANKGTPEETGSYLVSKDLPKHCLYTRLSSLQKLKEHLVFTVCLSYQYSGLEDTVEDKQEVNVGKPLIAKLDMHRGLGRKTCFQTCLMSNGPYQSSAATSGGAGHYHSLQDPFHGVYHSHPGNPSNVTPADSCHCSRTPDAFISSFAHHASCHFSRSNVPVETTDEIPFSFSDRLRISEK
How it was run: (§2)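 Cells were grown in RPMI with 10% FBS, 2 mM glutamine and 10 mM HEPES at 37 °C, 5% CO₂. Pretreated 30 min with compound (4 and 8 μM), then 10 μM MG-132 for 2 h. 20−75 μg total protein run on SDS-PAGE, blotted to PVDF, probed for RelB, detected by HRP chemiluminescence. β-actin was the loading control.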

[11] = biological target: T1, Mucosa-associated lymphoid tissue lymphoma translocation protein 1 (Homo sapiens); test: Inhibition of MALT1 in human TMD8 cells assessed as decrease in RelB substrate cleavage at 8 uM preincubated for 30 mins followed by proteosome inhibitor MG-132 addition and measured after 2 hrs by Western blot analysis; type: cell-based; details: time 2.5 hrs; how it was run: as §2
[12] = biological target: Nuclear factor NF-kappa-B complex (Homo sapiens) (UniProt Q00653+P19838+Q04206); test: Inhibition of NF-kappaB signalling in human HBL1 cells assessed as reduction in phosphorylation of IkappaB-alpha at 8 uM preincubated for 30 mins followed by proteosome inhibitor MG-132 addition and measured after 2 hrs by Western blot analysis; type: cell-based; details: time 2.5 hrs
How it was run: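 HBL1 cells were pretreated with compound (4 and 8 μM) for 30 min, then given 10 μM MG-132 for 2 h. Phospho-IκBα, IκBα and RelB were probed by western blot, with β-actin as loading control. Each lane held 20−75 μg total protein, with chemiluminescent detection.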

[13] = Induction of apoptosis in human HBL1 cells assessed as late apoptosis at 10 uM measured after 24 hrs by Annexin V-FITC/ Propidium iodide staining based flow cytometry (reference value: 4.77%); type: functional
[14] = Half life in CD-1 mouse at 10 mg/kg, po by LC-MS/MS analysis; type: ADME, organism-based; details: in vivo
How it was run: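 Compound formulated in 5% DMSO + 5% Tween-80 in 90% saline and given to male ICR (CD-1) mice (n = 9) at 10 mg/kg po, 1 mg/kg ip or 1 mg/kg iv. Blood was drawn via the jugular vein at set time points and held on ice. Plasma was separated by centrifugation and stored at −80 °C before PK parameters were derived.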

[15] = MRT (0 to t) in CD-1 mouse at 10 mg/kg, po by LC-MS/MS analysis; type: ADME, organism-based; details: in vivo
How it was run: (§3)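 Male ICR (CD-1) mice (n = 9). Compound formulated in 5% DMSO + 5% Tween-80 in 90% saline and dosed 10 mg/kg po, 1 mg/kg ip or 1 mg/kg iv. Blood drawn from the jugular vein at set time points and held on ice. Plasma separated by centrifugation and stored at −80 °C before parameter derivation.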

[16] = MRT (0 to t) in CD-1 mouse at 1 mg/kg, ip by LC-MS/MS analysis; type: ADME, organism-based; details: in vivo; how it was run: as §3
[17] = MRT (0 to t) in CD-1 mouse at 1 mg/kg, iv by LC-MS/MS analysis; type: ADME, organism-based; details: in vivo; how it was run: as §3
TMD8 [18] = test: Antitumor activity against human TMD8 cells xenografted in NCG mouse assessed as tumor growth inhibition at 30 mg/kg/day, ip measured every 2 days for 13 days by caliper method relative to control; type: functional; details: 312 h, time 13 day, read-out: TGI

Nuclear factor NF-kappa-B complex (Homo sapiens), sequence (P19838 whole entry, looked up): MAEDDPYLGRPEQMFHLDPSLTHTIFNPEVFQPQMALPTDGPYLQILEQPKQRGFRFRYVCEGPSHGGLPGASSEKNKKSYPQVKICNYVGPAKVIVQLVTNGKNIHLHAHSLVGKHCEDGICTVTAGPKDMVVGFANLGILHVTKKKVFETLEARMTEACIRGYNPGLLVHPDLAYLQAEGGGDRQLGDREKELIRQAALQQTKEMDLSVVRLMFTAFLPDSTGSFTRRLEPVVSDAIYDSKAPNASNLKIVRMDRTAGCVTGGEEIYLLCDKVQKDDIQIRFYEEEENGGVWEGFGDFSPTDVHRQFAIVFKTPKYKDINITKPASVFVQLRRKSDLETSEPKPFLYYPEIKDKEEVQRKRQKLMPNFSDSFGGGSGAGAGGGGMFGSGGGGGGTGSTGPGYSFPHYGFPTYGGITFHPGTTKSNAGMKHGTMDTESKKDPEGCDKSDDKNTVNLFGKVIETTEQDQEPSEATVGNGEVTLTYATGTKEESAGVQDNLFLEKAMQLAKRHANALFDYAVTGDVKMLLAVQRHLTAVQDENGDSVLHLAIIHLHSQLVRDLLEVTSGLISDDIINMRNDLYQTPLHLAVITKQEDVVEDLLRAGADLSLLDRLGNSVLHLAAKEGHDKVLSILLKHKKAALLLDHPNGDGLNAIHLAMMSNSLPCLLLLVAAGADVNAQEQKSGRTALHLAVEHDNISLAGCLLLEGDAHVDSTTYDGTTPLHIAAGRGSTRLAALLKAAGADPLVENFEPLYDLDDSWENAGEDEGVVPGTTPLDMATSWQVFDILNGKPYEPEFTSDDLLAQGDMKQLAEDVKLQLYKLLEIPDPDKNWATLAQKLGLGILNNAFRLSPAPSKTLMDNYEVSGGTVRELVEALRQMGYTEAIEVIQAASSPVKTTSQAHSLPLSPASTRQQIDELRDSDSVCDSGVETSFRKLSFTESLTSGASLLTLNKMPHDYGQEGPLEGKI
Nuclear factor NF-kappa-B complex (Homo sapiens), sequence (Q00653 whole entry, looked up): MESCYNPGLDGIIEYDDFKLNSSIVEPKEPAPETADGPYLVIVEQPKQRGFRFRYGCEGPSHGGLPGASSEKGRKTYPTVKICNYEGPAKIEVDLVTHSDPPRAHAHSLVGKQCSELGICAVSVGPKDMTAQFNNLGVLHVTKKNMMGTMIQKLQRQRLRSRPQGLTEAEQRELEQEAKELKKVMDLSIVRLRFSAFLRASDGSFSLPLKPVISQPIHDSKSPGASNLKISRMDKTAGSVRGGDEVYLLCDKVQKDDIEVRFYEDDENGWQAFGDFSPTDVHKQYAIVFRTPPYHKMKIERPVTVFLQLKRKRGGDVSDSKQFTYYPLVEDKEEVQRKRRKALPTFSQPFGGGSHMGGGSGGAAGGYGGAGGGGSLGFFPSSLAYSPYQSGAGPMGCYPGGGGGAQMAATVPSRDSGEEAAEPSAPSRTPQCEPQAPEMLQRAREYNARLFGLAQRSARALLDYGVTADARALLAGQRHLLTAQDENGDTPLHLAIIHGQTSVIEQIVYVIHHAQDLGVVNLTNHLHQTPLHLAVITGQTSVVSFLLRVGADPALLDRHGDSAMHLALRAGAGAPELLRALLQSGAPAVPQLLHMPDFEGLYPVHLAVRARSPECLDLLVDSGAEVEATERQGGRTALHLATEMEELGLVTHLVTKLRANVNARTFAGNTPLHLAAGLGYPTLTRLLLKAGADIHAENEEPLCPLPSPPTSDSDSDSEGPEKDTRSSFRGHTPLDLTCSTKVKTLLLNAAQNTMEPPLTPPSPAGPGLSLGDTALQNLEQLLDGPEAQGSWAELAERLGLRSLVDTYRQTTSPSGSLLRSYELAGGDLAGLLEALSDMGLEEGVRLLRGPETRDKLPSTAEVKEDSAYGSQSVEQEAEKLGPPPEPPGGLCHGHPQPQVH
Nuclear factor NF-kappa-B complex (Homo sapiens), sequence (Q04206 whole entry, looked up): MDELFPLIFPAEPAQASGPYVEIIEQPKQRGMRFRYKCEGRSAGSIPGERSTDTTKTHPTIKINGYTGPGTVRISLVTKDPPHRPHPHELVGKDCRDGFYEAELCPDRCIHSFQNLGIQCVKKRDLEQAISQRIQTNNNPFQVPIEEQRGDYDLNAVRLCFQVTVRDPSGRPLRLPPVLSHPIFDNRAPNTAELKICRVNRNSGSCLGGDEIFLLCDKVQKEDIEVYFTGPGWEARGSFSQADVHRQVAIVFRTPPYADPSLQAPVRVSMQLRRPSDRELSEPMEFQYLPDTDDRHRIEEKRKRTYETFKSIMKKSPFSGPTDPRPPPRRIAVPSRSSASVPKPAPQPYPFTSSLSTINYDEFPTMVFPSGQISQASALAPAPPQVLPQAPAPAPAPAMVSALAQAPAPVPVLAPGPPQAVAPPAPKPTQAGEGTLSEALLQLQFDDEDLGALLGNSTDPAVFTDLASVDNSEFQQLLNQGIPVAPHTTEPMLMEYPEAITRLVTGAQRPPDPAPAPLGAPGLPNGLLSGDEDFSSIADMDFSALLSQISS

Question: For `COc1ccc(OC)c(NC(=O)c2sc(=S)n(-c3ccc(C(F)(F)F)cc3)c2NC(=O)CCl)c1`, which viability at 5 µM [1] is on record?
Answer: 38.8%

Question: And the viability at 10 µM [2]?
Answer: 6.11%

Question: And the Activity [3]?
Answer: 6.78%

Question: What about the Activity (TMD8 [4]) of the same compound?
Answer: 8%

Question: And the viability at 2 µM (OCI-Ly1 [5])?
Answer: 97.4%

Question: And the viability at 10 µM (OCI-Ly1 [6])?
Answer: 95.5%

Question: What about the Activity (OCI-Ly1 [7]) of the same compound?
Answer: 1.53%

Question: And the Activity (TMD8 [8])?
Answer: Dose-Dependent Effect

Question: What about the Activity (OCI-Ly1 [9]) of the same compound?
Answer: inactive

Question: What about the inhibition [10] of the same compound?
Answer: Active

Question: And the inhibition [11]?
Answer: Active

Question: And the inhibition [12]?
Answer: Active

Question: And the Activity [13]?
Answer: 35%

Question: And the half-life [14]?
Answer: 2.83 h

Question: What about the MRT last [15] of the same compound?
Answer: 5.62 h

Question: And the MRT last [16]?
Answer: 5.95 h

Question: What about the MRT last [17] of the same compound?
Answer: 5.66 h

Question: And the inhibition in vivo at 30 mg/kg/day (TMD8 [18])?
Answer: 31%
